Measured values from PubChem BioAssay AID624401 (The Scripps Research Institute Molecular Screening Center, 2012).
Calls of active or inactive are those of the source.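 How the source made its calls: active means activation of 20% or more; inactive means activation below 20%, including negative responses.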

Biological target: Aryl hydrocarbon receptor (Homo sapiens) (UniProt P35869)
Experiment: AhR reporter activation, late-stage follow-up, counter-screen for AHR activator project, luminescence, HG2L7.5c1 cells, set 2 (AID 624401)
Settings: HG2L7.5c1 HepG2 DRE-luciferase reporter, 24 h; for activation: at 10 µM, stronger effect = higher value
Outline: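 Assay system: HepG2-derived HG2L7.5c1 AHR luciferase reporter cells. Probe or stimulus: reporter construct with MMTV promoter plus 20 murine CYP1A1 DREs. Times: 24 h compound exposure, 37 °C. Measured by: lysate luminescence. Read-out basis: % of maximal TCDD response, Hill-fit EC50. Controls: maximal TCDD induction as high control. Replicates: triplicate wells per compound.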

Sequence of Aryl hydrocarbon receptor (Homo sapiens) (P35869 whole entry, looked up): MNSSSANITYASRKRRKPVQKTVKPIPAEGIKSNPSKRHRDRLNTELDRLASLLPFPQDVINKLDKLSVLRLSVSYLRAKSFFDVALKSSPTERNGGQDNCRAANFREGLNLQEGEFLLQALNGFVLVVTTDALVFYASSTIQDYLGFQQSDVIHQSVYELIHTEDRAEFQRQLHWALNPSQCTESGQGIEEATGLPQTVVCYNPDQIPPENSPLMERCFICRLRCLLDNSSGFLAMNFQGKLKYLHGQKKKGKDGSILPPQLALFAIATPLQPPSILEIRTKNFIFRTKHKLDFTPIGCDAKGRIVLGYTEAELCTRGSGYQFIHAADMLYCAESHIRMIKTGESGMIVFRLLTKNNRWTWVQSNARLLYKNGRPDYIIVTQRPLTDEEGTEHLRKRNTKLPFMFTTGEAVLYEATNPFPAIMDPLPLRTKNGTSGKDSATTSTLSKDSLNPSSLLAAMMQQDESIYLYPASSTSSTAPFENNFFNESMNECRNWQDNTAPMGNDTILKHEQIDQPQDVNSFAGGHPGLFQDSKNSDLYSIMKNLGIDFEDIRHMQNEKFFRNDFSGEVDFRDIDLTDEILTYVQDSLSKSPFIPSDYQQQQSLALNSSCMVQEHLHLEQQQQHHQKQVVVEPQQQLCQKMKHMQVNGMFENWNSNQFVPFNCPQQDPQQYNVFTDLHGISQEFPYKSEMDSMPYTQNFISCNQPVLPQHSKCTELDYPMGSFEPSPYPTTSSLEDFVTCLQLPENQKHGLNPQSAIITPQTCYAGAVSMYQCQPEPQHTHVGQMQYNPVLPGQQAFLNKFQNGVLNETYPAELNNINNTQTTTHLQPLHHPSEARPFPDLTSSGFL

Row | activation | EC50 [nM] | Structure (SMILES)
1 | 25.2% | – | Nc1nc(Cl)cc(Nc2ccc(Oc3ccccc3)cc2)n1
2 | inactive | – | COc1ccc(O)c(-c2cc(-c3cccs3)[nH]n2)c1
3 | inactive | – | COc1ccc(Nc2cc(Cl)nc(N)n2)cc1
4 | inactive | – | COc1ccc(NC(=O)c2ccc(C(=O)Nc3ccc(OC)cc3OC)nc2)c(OC)c1
5 | inactive | – | CCOC(=O)c1c(C)nn(-c2cc(Cl)ccc2Cl)c1C
6 | inactive | – | Cc1cc(Nc2ccc(F)cc2)nc(N)n1
7 | inactive | – | Cc1cc(Br)cc(C)c1Nc1ccnc(Nc2ccc(C#N)cc2)n1
8 | inactive | – | COc1ccc(Nc2cc(Cl)nc(N)n2)cc1OC
9 | inactive | – | COc1ccc(Cl)cc1NC(=O)c1ccc(C(=O)Nc2cc(Cl)ccc2OC)nc1
10 | inactive | – | Nc1nc(Cl)cc(Nc2ccccc2F)n1
11 | 15.6% | – | COc1ccc(-c2cc(-c3ccc(C)cc3O)[nH]n2)cc1

The next lines start with the compound.

Row | Structure (SMILES) | activation | EC50 [nM]
12 | O=C(CSc1nc2ccccc2s1)Nc1ccc(Cl)cn1 | inactive | –
13 | Cc1ccc(O)c(-c2cc(-c3ccccc3Cl)[nH]n2)c1 | 32% | –
14 | CN(Cc1cc(-c2cccs2)n[nH]1)Cc1coc2ccccc2c1=O | inactive | –
15 | Cc1ccc(-c2cc(-c3cccc(F)c3)n[nH]2)c(O)c1 | – | 650
16 | CCOc1ccccc1NC(=O)c1ccc(C(=O)Nc2ccccc2OCC)nc1 | 48.4% | –
17 | Cc1ccc(-c2cc(-c3ccc(Cl)cc3)n[nH]2)c(O)c1 | – | 4000
18 | Cc1cccc(C)c1NC(=O)c1ccc(C(=O)Nc2c(C)cccc2C)nc1 | inactive | –
19 | O=C(CSc1nc2ccccc2s1)Nc1ccccn1 | 18.9% | –
20 | Cc1csc(SCC(=O)Nc2ccccn2)n1 | inactive | –
21 | Cc1cccc(NC(=O)c2cc(-c3ccc(C)cc3O)n[nH]2)c1 | inactive | –
22 | Cc1ccnc(NC(=O)CSc2nc3ccccc3s2)c1 | inactive | –
23 | Cc1ccc(NC(=O)c2ccc(C(=O)Nc3ccc(C)cc3C)nc2)c(C)c1 | inactive | –
24 | Cc1ccc(-c2cc(-c3ccc(F)cc3)n[nH]2)c(O)c1 | – | 250
25 | O=C(CSc1nc(-c2ccc(F)cc2)cs1)Nc1ccccn1 | inactive | –
